The conditions of series [1]: values determined in Sprague Dawley rat; cited from earlier work.
The nature of series [2]: Oxidation susceptibility / stability with rat liver microsomes by mass analysis. It is filed as in vitro ADME. The settings on record: 37 °C. In outline:
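Test compound incubated with rat liver microsomes at 37 °C over a time course. Samples analysed by mass spectrometry, with extracted-ion chromatograms monitored for parent and oxidised species. Recovery calculated from the AUC of the extracted ion.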

A further series deals with MYC (Homo sapiens, UniProt P01106). The series is described as follows: Affinity for MYC. In kind it is binding.
A short description of series [3]: Mouse i.v. PK study of 5g. It is filed as in vivo, C57Bl6 mice. The settings on record: 5g versus 5a.
Series [4] has as its system CEF transfected with ATG-MYC. The series is described as follows: Focus assay: microtumor formation by ATG-MYC expressing vector in CEF. In kind it is cell-based, chicken.

Structures are written as SMILES.

MYC, sequence (P01106 whole entry, species assumed): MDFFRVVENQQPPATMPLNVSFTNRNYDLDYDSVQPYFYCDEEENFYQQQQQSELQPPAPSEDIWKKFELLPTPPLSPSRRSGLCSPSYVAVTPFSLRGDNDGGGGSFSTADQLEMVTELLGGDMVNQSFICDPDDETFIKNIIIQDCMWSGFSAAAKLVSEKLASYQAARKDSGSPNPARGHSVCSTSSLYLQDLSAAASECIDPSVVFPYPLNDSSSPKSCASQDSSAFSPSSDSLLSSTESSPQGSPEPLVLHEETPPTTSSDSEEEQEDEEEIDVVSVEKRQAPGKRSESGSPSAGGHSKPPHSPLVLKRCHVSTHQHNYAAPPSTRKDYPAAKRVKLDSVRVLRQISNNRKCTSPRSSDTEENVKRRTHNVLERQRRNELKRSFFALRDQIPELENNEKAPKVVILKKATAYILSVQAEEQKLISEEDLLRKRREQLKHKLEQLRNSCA

For the compound `NC(=O)c1ccc(-c2cc(-c3ccc([N+](=O)[O-])cc3)nc(-c3ccco3)c2)cc1` [5a], the Half-life in series [1] is 1.6 h. For the same compound, the “fate of nitro group on incubation with rat liver microsomes” value in series [2] is given as “readily eliminated”.

As for `NC(=O)c1ccc(-c2cc(-c3ccc(-c4nccs4)cc3)nc(-c3ccco3)c2)cc1` [5g], the “ligand efficiency (LE)” value at MYC worked out at 0.36. In addition, the “improvement in exposure (AUC) compared with 5a” value in series [3] amounted to 30 fold.

Turning to `c1coc(-c2cc(-c3nccs3)cc(-c3ccc(-c4nccs4)cc3)n2)c1` [5j], the “activity in the CEF assay” value in series [4] is on record as “not found to have any activity”.

In the case of `CS(=O)(=O)NC(=O)c1ccc(-c2cc(-c3ccc(C#N)cc3)nc(-c3ccco3)c2)cc1` [5m], the “loss of potency compared to 5a” value in series [4] (CEF assay) came out at 10 fold.
